# Source: ChEMBL document CHEMBL4765308, “N-alkylpiperidine carbamates as potential anti-Alzheimer's agents” (Eur J Med Chem, 2020)
# Structures can show the parent of a compound that is named as a salt.
# Key:
# [1] = target: T1, Amine oxidase [flavin-containing] B (Homo sapiens, UniProt P27338); assay: Inhibition of human recombinant microsomal MAO-B expressed in baculovirus-infected BTI-TN-5B1-4 cells assessed as inhibition of H2O2 production using p-tyramine as substrate preincubated for 15 mins followed by substrate addition by Amplex Red reagent based fluorescence analysis
# T1 sequence (P27338 whole entry): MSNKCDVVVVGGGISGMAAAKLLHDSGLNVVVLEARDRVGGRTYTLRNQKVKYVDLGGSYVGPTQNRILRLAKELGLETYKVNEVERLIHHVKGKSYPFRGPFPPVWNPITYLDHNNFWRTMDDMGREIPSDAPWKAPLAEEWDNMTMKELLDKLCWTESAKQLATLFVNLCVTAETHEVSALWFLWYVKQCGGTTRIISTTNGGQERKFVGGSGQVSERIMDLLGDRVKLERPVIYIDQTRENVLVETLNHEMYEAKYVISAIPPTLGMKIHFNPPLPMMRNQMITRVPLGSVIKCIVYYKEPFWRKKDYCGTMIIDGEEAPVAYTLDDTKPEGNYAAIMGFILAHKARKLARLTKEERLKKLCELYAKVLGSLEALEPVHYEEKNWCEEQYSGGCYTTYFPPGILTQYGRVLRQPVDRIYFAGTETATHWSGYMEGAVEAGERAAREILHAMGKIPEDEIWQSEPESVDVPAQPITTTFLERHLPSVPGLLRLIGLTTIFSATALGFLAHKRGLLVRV
# Method in brief: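 Recombinant human MAO-A or MAO-B (insect-cell microsomes) preincubated with compound 15 min at 37 °C in 50 mM sodium phosphate, pH 7.4, 0.05% Triton X-114. Reaction started with 1 mM p-tyramine, 250 µM Amplex Red and 2 U/mL HRP (final concentrations). Resorufin fluorescence (ex 530/em 590 nm) followed for 20 min at 37 °C, duplicates. Blank-corrected residual activity; IC50 from a four-parameter Hill fit.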
# [2] = target: T2, Amine oxidase [flavin-containing] A (Homo sapiens, UniProt P21397); assay: Inhibition of human recombinant microsomal MAO-A expressed in baculovirus-infected BTI-TN-5B1-4 cells assessed as inhibition of H2O2 production using p-tyramine as substrate preincubated for 15 mins followed by substrate addition by Amplex Red reagent based fluorescence analysis
# T2 sequence (P21397 whole entry): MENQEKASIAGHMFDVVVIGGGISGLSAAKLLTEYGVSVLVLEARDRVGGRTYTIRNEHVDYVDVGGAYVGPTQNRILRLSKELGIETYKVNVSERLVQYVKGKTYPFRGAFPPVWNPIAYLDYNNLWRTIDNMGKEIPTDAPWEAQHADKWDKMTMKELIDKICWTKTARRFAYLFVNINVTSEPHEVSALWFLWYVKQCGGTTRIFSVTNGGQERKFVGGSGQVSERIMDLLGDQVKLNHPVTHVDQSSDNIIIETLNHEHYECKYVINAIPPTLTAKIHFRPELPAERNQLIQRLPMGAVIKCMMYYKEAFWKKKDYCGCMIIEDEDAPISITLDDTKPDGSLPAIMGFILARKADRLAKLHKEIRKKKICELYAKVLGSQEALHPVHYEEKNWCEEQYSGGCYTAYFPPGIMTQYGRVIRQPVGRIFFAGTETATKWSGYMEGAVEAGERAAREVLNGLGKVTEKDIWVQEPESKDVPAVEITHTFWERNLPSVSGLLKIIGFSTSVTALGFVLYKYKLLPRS
# [3] = target: Acetylcholinesterase (Homo sapiens, UniProt P22303); assay: Inhibition of human AChE using acetylthiocholine iodide as substrate preincubated with enzyme for 30 mins followed by substrate addition by Ellman's method
# Chain of Acetylcholinesterase (P22303 whole entry): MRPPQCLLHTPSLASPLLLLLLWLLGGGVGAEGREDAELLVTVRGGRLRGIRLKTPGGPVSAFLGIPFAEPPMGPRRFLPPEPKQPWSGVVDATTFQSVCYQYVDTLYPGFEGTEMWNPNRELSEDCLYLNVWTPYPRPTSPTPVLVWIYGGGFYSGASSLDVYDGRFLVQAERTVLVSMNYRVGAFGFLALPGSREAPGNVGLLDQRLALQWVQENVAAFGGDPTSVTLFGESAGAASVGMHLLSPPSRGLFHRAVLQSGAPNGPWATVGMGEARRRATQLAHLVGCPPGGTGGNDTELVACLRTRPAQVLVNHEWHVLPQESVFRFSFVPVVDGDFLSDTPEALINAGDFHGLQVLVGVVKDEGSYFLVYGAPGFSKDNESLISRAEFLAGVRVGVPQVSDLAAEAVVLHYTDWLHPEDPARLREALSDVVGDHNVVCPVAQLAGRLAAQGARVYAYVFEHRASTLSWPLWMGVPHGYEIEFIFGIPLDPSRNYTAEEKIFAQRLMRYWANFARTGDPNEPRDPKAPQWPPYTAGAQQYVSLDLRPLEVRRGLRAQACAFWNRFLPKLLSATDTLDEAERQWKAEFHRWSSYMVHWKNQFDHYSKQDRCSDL
# [4] = target: Cholinesterase (Homo sapiens, UniProt P06276); assay: Inhibition of human BuchE using butyrylthiocholine iodide as substrate preincubated for 30 mins followed by substrate addition by Ellman's method
# Chain of Cholinesterase (P06276 whole entry): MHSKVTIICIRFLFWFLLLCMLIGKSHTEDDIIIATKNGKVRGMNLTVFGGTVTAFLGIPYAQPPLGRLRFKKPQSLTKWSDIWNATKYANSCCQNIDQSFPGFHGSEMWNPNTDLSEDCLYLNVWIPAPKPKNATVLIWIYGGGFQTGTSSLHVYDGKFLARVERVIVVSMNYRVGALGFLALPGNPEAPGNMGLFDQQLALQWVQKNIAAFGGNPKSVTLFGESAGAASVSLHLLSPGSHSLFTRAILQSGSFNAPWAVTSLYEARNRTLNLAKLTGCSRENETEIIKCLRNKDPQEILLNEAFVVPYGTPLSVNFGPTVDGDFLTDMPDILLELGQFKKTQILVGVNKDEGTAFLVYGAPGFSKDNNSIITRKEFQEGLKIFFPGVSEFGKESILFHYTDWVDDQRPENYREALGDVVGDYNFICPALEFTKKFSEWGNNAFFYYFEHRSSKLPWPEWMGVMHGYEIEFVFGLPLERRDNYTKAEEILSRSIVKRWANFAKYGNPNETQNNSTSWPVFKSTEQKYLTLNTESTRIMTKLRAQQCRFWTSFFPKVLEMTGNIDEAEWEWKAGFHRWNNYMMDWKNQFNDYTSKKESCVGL
# [5] = organism: Homo sapiens; assay: Inhibition of HFIP-pretreated human amyloid beta (1 to 42) self aggregation at 10 uM incubated for 36 to 48 hrs by thioflavin-T based fluorescence method relative to control; details: time 36-48 hrs
# Method in brief: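 HFIP-pretreated Aβ1-42 (1.5 µM) incubated with compound (10 µM) and thioflavin-T (10 µM final) at room temperature with continuous shaking for 36–48 h. Fluorescence (ex 440/em 490 nm) read every 3 min. Percent inhibition compared with Aβ + DMSO control, run in quadruplicate. Three independent experiments, mean ± SD, one-way ANOVA with Bonferroni test.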
SMILES,IC50 [1],IC50 [2],IC50 [3],IC50 [4],inhibition [5]
O=C(Nc1ccccc1)OCC1CCN(C2Cc3ccccc3C2)CC1,> 100 µM,> 100 µM,> 100 µM,1.43 µM,
CC(C)c1ccc(NC(=O)OC2CCCN(C3Cc4ccccc4C3)C2)cc1 (stereo not drawn),> 100 µM,> 100 µM,7.91 µM,> 100 µM,
OC1CCN(C2Cc3ccccc3C2)CC1,> 100 µM,> 100 µM,> 100 µM,> 100 µM,
C#CCN1CCC(OC(=O)N(C)CC)CC1,> 100 µM,> 100 µM,> 100 µM,11.4 µM,
C#CCN1CCCC(OC(=O)N(C)CC)C1 (stereo not drawn),> 100 µM,> 100 µM,> 100 µM,> 100 µM,
C#CCN1CCCC(COC(=O)Nc2ccccc2)C1 (stereo not drawn),> 100 µM,> 100 µM,> 100 µM,29.6 µM,
O=C(Nc1ccccc1)OC1CCCN(Cc2ccccc2)C1 (stereo not drawn),33.3 µM,> 100 µM,> 100 µM,0.46 µM,
O=C(Nc1ccccc1)OC1CCN(C2Cc3ccccc3C2)CC1,> 100 µM,> 100 µM,19.2 µM,18.1 µM,
CC(C)c1ccc(NC(=O)OC2CCN(Cc3ccccc3)CC2)cc1,> 100 µM,> 100 µM,> 100 µM,1.74 µM,
OCC1CCN(Cc2ccccc2)CC1,> 100 µM,> 100 µM,> 100 µM,> 100 µM,
CCN(C)C(=O)OCC1CCN(C2Cc3ccccc3C2)CC1,> 100 µM,> 100 µM,> 100 µM,4.46 µM,
C#CCN1CCCC(CO)C1 (stereo not drawn),> 100 µM,> 100 µM,> 100 µM,> 100 µM,
CCN(C)C(=O)OC1CCCN(C2Cc3ccccc3C2)C1 (stereo not drawn),> 100 µM,> 100 µM,> 100 µM,9.69 µM,
COc1cc2c(cc1OC)C(=O)C(CC1CCN(Cc3ccccc3)CC1)C2 (stereo not drawn),,,,,< 20%
CCN(C)C(=O)OCC1CCN(Cc2ccccc2)CC1,> 100 µM,> 100 µM,72 µM,46 µM,
CC(C)c1ccc(NC(=O)OC2CCCN(Cc3ccccc3)C2)cc1 (stereo not drawn),29.3 µM,> 100 µM,> 100 µM,3.25 µM,
C#CCN1CCCC(COC(=O)N(C)CC)C1 (stereo not drawn),> 100 µM,> 100 µM,> 100 µM,> 100 µM,
C#CCN1CCC(COC(=O)N(C)CC)CC1,> 100 µM,> 100 µM,> 100 µM,> 100 µM,
CC(C)c1ccc(NC(=O)OC2CCN(C3Cc4ccccc4C3)CC2)cc1,> 100 µM,> 100 µM,2.31 µM,> 100 µM,
C#CCN1CCC(OC(=O)Nc2ccccc2)CC1,> 100 µM,> 100 µM,> 100 µM,19.1 µM,
C#CCN1CCCC(COC(=O)Nc2ccc(C(C)C)cc2)C1 (stereo not drawn),2.86 µM,> 100 µM,> 100 µM,17.8 µM,
C#CCN1CCC(CO)CC1,> 100 µM,> 100 µM,> 100 µM,> 100 µM,
O=C(Nc1ccccc1)OCC1CCCN(C2Cc3ccccc3C2)C1 (stereo not drawn),> 100 µM,> 100 µM,> 100 µM,0.18 µM,
C#CCN1CCC(O)CC1,> 100 µM,> 100 µM,> 100 µM,> 100 µM,

SMILES,IC50 [1],IC50 [2],IC50 [3],IC50 [4],inhibition [5]
C#CCN1CCCC(O)C1 (stereo not drawn),> 100 µM,> 100 µM,> 100 µM,> 100 µM,
O=C(Nc1ccccc1)OC1CCN(Cc2ccccc2)CC1,> 100 µM,> 100 µM,> 100 µM,6.55 µM,
CCN(C)C(=O)OC1CCCN(Cc2ccccc2)C1 (stereo not drawn),> 100 µM,> 100 µM,> 100 µM,21 µM,
OCC1CCCN(C2Cc3ccccc3C2)C1 (stereo not drawn),> 100 µM,> 100 µM,> 100 µM,> 100 µM,
CCN(C)C(=O)OCC1CCCN(Cc2ccccc2)C1 (stereo not drawn),> 100 µM,> 100 µM,96.6 µM,7.23 µM,
C#CCN1CCC(COC(=O)Nc2ccc(C(C)C)cc2)CC1,0.316 µM,> 100 µM,> 100 µM,24.3 µM,
OC1CCCN(C2Cc3ccccc3C2)C1 (stereo not drawn),> 100 µM,> 100 µM,> 100 µM,> 100 µM,
OC1CCN(Cc2ccccc2)CC1,> 100 µM,> 100 µM,> 100 µM,> 100 µM,
CC(C)c1ccc(NC(=O)OCC2CCCN(Cc3ccccc3)C2)cc1 (stereo not drawn),> 100 µM,> 100 µM,15.1 µM,0.118 µM,
OC1CCCN(Cc2ccccc2)C1 (stereo not drawn),> 100 µM,> 100 µM,> 100 µM,> 100 µM,
Oc1ccc(/C=C/c2cc(O)cc(O)c2)cc1,,,,,86.6%
C#CCN[C@@H]1CCc2ccccc21 [RASAGILINE MESYLATE],,,> 100 µM,> 100 µM,< 20%
CC(C)c1ccc(NC(=O)OCC2CCCN(C3Cc4ccccc4C3)C2)cc1 (stereo not drawn),> 100 µM,> 100 µM,18.7 µM,0.442 µM,
O=C(Nc1ccccc1)OCC1CCCN(Cc2ccccc2)C1 (stereo not drawn),39.5 µM,> 100 µM,67.1 µM,0.52 µM,
C#CCN1CCCC(OC(=O)Nc2ccccc2)C1 (stereo not drawn),> 100 µM,> 100 µM,> 100 µM,84.5 µM,
C#CCN1CCCC(OC(=O)Nc2ccc(C(C)C)cc2)C1 (stereo not drawn),71.8 µM,> 100 µM,> 100 µM,> 100 µM,
OCC1CCN(C2Cc3ccccc3C2)CC1,> 100 µM,> 100 µM,> 100 µM,> 100 µM,
CCN(C)C(=O)Oc1cccc([C@H](C)N(C)C)c1 [RIVASTIGMINE TARTRATE],> 100 µM,,,,< 20%
C#CCN1CCC(COC(=O)Nc2ccccc2)CC1,10.3 µM,> 100 µM,> 100 µM,14.4 µM,
CCN(C)C(=O)OC1CCN(Cc2ccccc2)CC1,> 100 µM,> 100 µM,> 100 µM,> 100 µM,
CCN(C)C(=O)OCC1CCCN(C2Cc3ccccc3C2)C1 (stereo not drawn),> 100 µM,> 100 µM,> 100 µM,9.39 µM,
OCC1CCCN(Cc2ccccc2)C1 (stereo not drawn),> 100 µM,> 100 µM,> 100 µM,> 100 µM,
CCN(C)C(=O)OC1CCN(C2Cc3ccccc3C2)CC1,> 100 µM,> 100 µM,> 100 µM,40.8 µM,
CC(C)c1ccc(NC(=O)OCC2CCN(C3Cc4ccccc4C3)CC2)cc1,> 100 µM,> 100 µM,4.08 µM,> 100 µM,
